{"data": "Measurements from different studies", "observed": "cell growth or viability"}
{"Compound": "CCCOc1nc(-c2cccc(O)c2)cc(-c2cc3cc(Cl)ccc3nc2N2CCOCC2)c1C#N", "cell line": "Caco-2", "technique": "MTT", "time": "72 h", "IC50 [nM]": 355}
{"Compound": "C=CC(=O)N1CCN(c2nc(=O)n(-c3c(C)ccnc3C(C)C)c3nc(-c4c(O)cccc4F)c(F)cc23)[C@@H](C)C1", "cell line": "UMUC3", "technique": "ATP luminescence", "IC50 [nM]": 48.8}
{"Compound": "N[C@H]1CC[C@H](N[C@@H]2C[C@H]2c2ccccc2)CC1", "cell line": "TC-32", "technique": "resazurin", "IC50 [nM]": 178000}
{"Compound": "COc1cc2c3c(n(CCCN4CCOCC4)c(=O)c2cc1OC)-c1nc2c(cc1C3=O)OCO2", "cell line": "TC-32", "technique": "MTS", "time": "72 h", "IC50 [nM]": 569}
{"Compound": "COc1cccc2c1C(=O)c1c(O)c3c(c(O)c1C2=O)C[C@@](O)(C(=O)CO)C[C@@H]3O[C@H]1C[C@H](N)[C@H](O)[C@H](C)O1", "cell line": "NCI-H1650", "technique": "MTT", "time": "72 h", "IC50 [nM]": 120}
{"Compound": "CCCOc1nc(-c2cccc(O)c2)cc(-c2cc3cc(OC)ccc3nc2N2CCOCC2)c1C#N", "cell line": "Caco-2", "technique": "MTT", "time": "72 h", "IC50 [nM]": 42.2}
{"Compound": "COc1nc(NCc2cn(-c3ccc(C(N)=O)cc3)nn2)nc(OC)n1", "cell line": "Caco-2", "technique": "MTT", "time": "72 h", "IC50 [nM]": 970}
{"Compound": "CCOc1nc(-c2cccc(O)c2)cc(-c2cc3cc(Cl)ccc3nc2N2CCOCC2)c1C#N", "cell line": "Caco-2", "technique": "MTT", "time": "72 h", "IC50 [nM]": 117}
{"Compound": "CC(C)c1ccccc1[C@@H]1CCCN1C1CC2(CCN(c3ccc(C(=O)NS(=O)(=O)c4ccc(NC[C@H]5CC[C@](C)(O)CC5)c([N+](=O)[O-])c4)c(Oc4cnc5[nH]ccc5c4)c3)CC2)C1", "cell line": "SU-DHL-4", "technique": "ATP luminescence", "time": "48 h", "IC50 [nM]": 2.7}
{"Compound": "COc1nc(NCc2cn(-c3ccc(NC(=O)c4ccc(F)cc4)cc3)nn2)nc(OC)n1", "cell line": "Caco-2", "technique": "MTT", "time": "72 h", "IC50 [nM]": 550}
{"Compound": "C=C(F)C(=O)N1CCN(c2nc(OC[C@@H]3CCCN3C)nc3c2CCN(c2cccc4cccc(Cl)c24)C3)C[C@@H]1CC#N", "cell line": "UMUC3", "technique": "ATP luminescence", "IC50 [nM]": 294}
{"Compound": "COc1nc(NCc2cn(-c3ccc(C(=O)Nc4ccc(C(F)(F)F)cc4)cc3)nn2)nc(OC)n1", "cell line": "Caco-2", "technique": "MTT", "time": "72 h", "IC50 [nM]": 171}
{"Compound": "CCNCCCn1c2c(c3cc(OC)c(OC)cc3c1=O)C(=O)c1cc3c(nc1-2)OCO3", "cell line": "TC-32", "technique": "MTS", "time": "72 h", "IC50 [nM]": 53}
{"Compound": "COc1nc(NCc2cn(-c3ccc(NC(=O)c4ccc([N+](=O)[O-])cc4)cc3)nn2)nc(OC)n1", "cell line": "Caco-2", "technique": "MTT", "time": "72 h", "IC50 [nM]": 658}
{"Compound": "COc1cc2c3c(n(CCCn4ccnc4)c(=O)c2cc1OC)-c1nc2c(cc1C3=O)OCO2", "cell line": "TC-32", "technique": "MTS", "time": "72 h", "IC50 [nM]": 127}
{"Compound": "Nc1n[nH]c2nc(-c3cccc(O)c3)cc(-c3cc4ccccc4nc3N3CCOCC3)c12", "cell line": "Caco-2", "technique": "MTT", "time": "72 h", "IC50 [nM]": 625}
{"Compound": "COc1nc(NCc2cn(-c3ccc(C(=O)Nc4ccc(Cl)cc4)cc3)nn2)nc(OC)n1", "cell line": "Caco-2", "technique": "MTT", "time": "72 h", "IC50 [nM]": 543}
